Test system: Fibroblast
Experiment: Multiplex assay against human fibroblast
Type: toxicity, cell-based
How it was run: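 Values for tubulin, mitochondrial-mass and membrane-permeability phenotypes are per cents of cells with healthy nuclei. These cells were identified by CellPathfinder machine-learning gating of live cells that had been stained at seeding with Hoechst33342, BioTracker Green Microtubule Cytoskeleton Dye, MitoTracker Red and Annexin V Alexa Fluor 680 and imaged on a CQ1 microscope at 37°C and 5% CO2 after compound addition. The gating first set Hoechst high-intensity objects apart from normal cells, then split normal cells into healthy, pyknosed or fragmented nuclei, and pyknosed cells into mitotic or apoptotic.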

[1] = 12 h, 1 µM, compound concentration 1 uM, replicate 1
[2] = 12 h, 1 µM, compound concentration 1 uM, replicate 2
[3] = 12 h, 10 µM, compound concentration 10 uM, replicate 1
[4] = 12 h, 10 µM, compound concentration 10 uM, replicate 2
[5] = 24 h, 1 µM, compound concentration 1 uM, replicate 1
[6] = 24 h, 1 µM, compound concentration 1 uM, replicate 2
[7] = 24 h, 10 µM, compound concentration 10 uM, replicate 1
[8] = 24 h, 10 µM, compound concentration 10 uM, replicate 2
[9] = 48 h, 1 µM, compound concentration 1 uM, replicate 1
[10] = 48 h, 1 µM, compound concentration 1 uM, replicate 2
[11] = 48 h, 10 µM, compound concentration 10 uM, replicate 1
[12] = 48 h, 10 µM, compound concentration 10 uM, replicate 2

Structure (SMILES): CC[C@H]1OC(=O)[C@H](C)[C@@H](O[C@H]2C[C@@](C)(OC)[C@@H](O)[C@H](C)O2)[C@H](C)[C@@H](O[C@@H]2O[C@H](C)C[C@H](N(C)C)[C@H]2O)[C@@]2(C)CC(C)=C(O2)[C@H](C)[C@@H](O)[C@]1(C)O
- Population Apoptotic (%) [1]: 37%
- Population Fragmented Nuclei (%) [1]: 13%
- Population Healthy Nuclei (%) [1]: 72%
- Population Hoechst High Intensity Objects (%) [1]: 2%
- Population Membrane Permeable-Phenotype (%) [1]: 0%
- Population Mitochondria Different-Phenotype (%) [1]: 8%
- Population Mitotic Cells (%) [1]: 62%
- Population Normal (%) [1]: 97%
- Population Pyknosed Nuclei (%) [1]: 13%
- Population Tubulin-Different-Phenotype (%) [1]: 40%
- Total Cell Count [1]: 176
- Population Apoptotic (%) [2]: 46%
- Population Fragmented Nuclei (%) [2]: 23%
- Population Healthy Nuclei (%) [2]: 57%
- Population Hoechst High Intensity Objects (%) [2]: 3%
- Population Membrane Permeable-Phenotype (%) [2]: 9%
- Population Mitochondria Different-Phenotype (%) [2]: 6%
- Population Mitotic Cells (%) [2]: 53%
- Population Normal (%) [2]: 96%
- Population Pyknosed Nuclei (%) [2]: 18%
- Population Tubulin-Different-Phenotype (%) [2]: 53%
- Total Cell Count [2]: 170
- Population Apoptotic (%) [3]: 48%
- Population Fragmented Nuclei (%) [3]: 24%
- Population Healthy Nuclei (%) [3]: 63%
- Population Hoechst High Intensity Objects (%) [3]: 3%
- Population Membrane Permeable-Phenotype (%) [3]: 0%
- Population Mitochondria Different-Phenotype (%) [3]: 25%
- Population Mitotic Cells (%) [3]: 52%
- Population Normal (%) [3]: 96%
- Population Pyknosed Nuclei (%) [3]: 12%
- Population Tubulin-Different-Phenotype (%) [3]: 86%
- Total Cell Count [3]: 205
- Population Apoptotic (%) [4]: 40%
- Population Fragmented Nuclei (%) [4]: 41%
- Population Healthy Nuclei (%) [4]: 33%
- Population Hoechst High Intensity Objects (%) [4]: 4%
- Population Membrane Permeable-Phenotype (%) [4]: 14%
- Population Mitochondria Different-Phenotype (%) [4]: 11%
- Population Mitotic Cells (%) [4]: 59%
- Population Normal (%) [4]: 95%
- Population Pyknosed Nuclei (%) [4]: 25%
- Population Tubulin-Different-Phenotype (%) [4]: 73%
- Total Cell Count [4]: 133
- Population Apoptotic (%) [5]: 52%
- Population Fragmented Nuclei (%) [5]: 18%
- Population Healthy Nuclei (%) [5]: 69%
- Population Hoechst High Intensity Objects (%) [5]: 4%
- Population Membrane Permeable-Phenotype (%) [5]: 0%
- Population Mitochondria Different-Phenotype (%) [5]: 7%
- Population Mitotic Cells (%) [5]: 47%
- Population Normal (%) [5]: 95%
- Population Pyknosed Nuclei (%) [5]: 12%
- Population Tubulin-Different-Phenotype (%) [5]: 45%
- Total Cell Count [5]: 173
- Population Apoptotic (%) [6]: 46%
- Population Fragmented Nuclei (%) [6]: 29%
- Population Healthy Nuclei (%) [6]: 52%
- Population Hoechst High Intensity Objects (%) [6]: 3%
- Population Membrane Permeable-Phenotype (%) [6]: 7%
- Population Mitochondria Different-Phenotype (%) [6]: 5%
- Population Mitotic Cells (%) [6]: 53%
- Population Normal (%) [6]: 96%
- Population Pyknosed Nuclei (%) [6]: 17%
- Population Tubulin-Different-Phenotype (%) [6]: 36%
- Total Cell Count [6]: 176
- Population Apoptotic (%) [7]: 52%
- Population Fragmented Nuclei (%) [7]: 22%
- Population Healthy Nuclei (%) [7]: 69%
- Population Hoechst High Intensity Objects (%) [7]: 2%
- Population Membrane Permeable-Phenotype (%) [7]: 0%
- Population Mitochondria Different-Phenotype (%) [7]: 37%
- Population Mitotic Cells (%) [7]: 47%
- Population Normal (%) [7]: 97%
- Population Pyknosed Nuclei (%) [7]: 8%
- Population Tubulin-Different-Phenotype (%) [7]: 89%
- Total Cell Count [7]: 199
- Population Apoptotic (%) [8]: 46%
- Population Fragmented Nuclei (%) [8]: 40%
- Population Healthy Nuclei (%) [8]: 39%
- Population Hoechst High Intensity Objects (%) [8]: 1%
- Population Membrane Permeable-Phenotype (%) [8]: 8%
- Population Mitochondria Different-Phenotype (%) [8]: 12%
- Population Mitotic Cells (%) [8]: 53%
- Population Normal (%) [8]: 98%
- Population Pyknosed Nuclei (%) [8]: 20%
- Population Tubulin-Different-Phenotype (%) [8]: 81%
- Total Cell Count [8]: 127
- Population Apoptotic (%) [9]: 55%
- Population Fragmented Nuclei (%) [9]: 17%
- Population Healthy Nuclei (%) [9]: 71%
- Population Hoechst High Intensity Objects (%) [9]: 3%
- Population Membrane Permeable-Phenotype (%) [9]: 0%
- Population Mitochondria Different-Phenotype (%) [9]: 9%
- Population Mitotic Cells (%) [9]: 44%
- Population Normal (%) [9]: 96%
- Population Pyknosed Nuclei (%) [9]: 11%
- Population Tubulin-Different-Phenotype (%) [9]: 57%
- Total Cell Count [9]: 168
- Population Apoptotic (%) [10]: 56%
- Population Fragmented Nuclei (%) [10]: 32%
- Population Healthy Nuclei (%) [10]: 54%
- Population Hoechst High Intensity Objects (%) [10]: 2%
- Population Membrane Permeable-Phenotype (%) [10]: 7%
- Population Mitochondria Different-Phenotype (%) [10]: 5%
- Population Mitotic Cells (%) [10]: 43%
- Population Normal (%) [10]: 97%
- Population Pyknosed Nuclei (%) [10]: 13%
- Population Tubulin-Different-Phenotype (%) [10]: 56%
- Total Cell Count [10]: 173
- Population Apoptotic (%) [11]: 84%
- Population Fragmented Nuclei (%) [11]: 24%
- Population Healthy Nuclei (%) [11]: 68%
- Population Hoechst High Intensity Objects (%) [11]: 8%
- Population Membrane Permeable-Phenotype (%) [11]: 0%
- Population Mitochondria Different-Phenotype (%) [11]: 40%
- Population Mitotic Cells (%) [11]: 15%
- Population Normal (%) [11]: 91%
- Population Pyknosed Nuclei (%) [11]: 6%
- Population Tubulin-Different-Phenotype (%) [11]: 91%
- Total Cell Count [11]: 216
- Population Apoptotic (%) [12]: 58%
- Population Fragmented Nuclei (%) [12]: 43%
- Population Healthy Nuclei (%) [12]: 47%
- Population Hoechst High Intensity Objects (%) [12]: 7%
- Population Membrane Permeable-Phenotype (%) [12]: 6%
- Population Mitochondria Different-Phenotype (%) [12]: 8%
- Population Mitotic Cells (%) [12]: 41%
- Population Normal (%) [12]: 92%
- Population Pyknosed Nuclei (%) [12]: 9%
- Population Tubulin-Different-Phenotype (%) [12]: 78%
- Total Cell Count [12]: 139
